Bioassay records (PubChem BioAssay)
Rows were chosen to be rich in hits. Some 1.7% of all compounds tested hit in one or more screens of this group.
ZTA DNA inh: ZTA (EBV) inhibition in EBNA-1 counter-screen. P03206. ZTA-DNA binding, fluorescence polarization. inhibition, % at 11 µM. 320,000 compounds, 0.15% hits. AID 2234; in the data active means inhibition above about 33%
Target sequence (P03206 whole entry, looked up): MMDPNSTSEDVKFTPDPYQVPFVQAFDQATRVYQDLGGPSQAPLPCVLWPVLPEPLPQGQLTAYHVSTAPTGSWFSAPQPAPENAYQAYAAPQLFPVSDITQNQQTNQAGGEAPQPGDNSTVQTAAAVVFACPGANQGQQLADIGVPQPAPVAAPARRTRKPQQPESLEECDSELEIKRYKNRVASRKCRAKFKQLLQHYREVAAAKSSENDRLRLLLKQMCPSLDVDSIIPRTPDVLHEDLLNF
EBNA-1 inh: blocks EBNA-1 binding to DNA; inhibition, % at 14.8 µM; EBNA-1 DNA binding, fluorescence polarization; 300,000 compounds, 0.34% hits; in the data active means inhibition above about 28%
PP1 counter: PP1-alpha (human) inhibition in PP5 counter-screen. inhibition, % at 6.7 µM. 320,000 compounds, 0.9% hits. purified PP1alpha, OMFP fluorescence. P62136;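 active means inhibition above the mean inhibition of all tested compounds plus 3 SD, computed separately for each screening campaign, cut at about 15% in these data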
Target sequence (P62136 whole entry, looked up): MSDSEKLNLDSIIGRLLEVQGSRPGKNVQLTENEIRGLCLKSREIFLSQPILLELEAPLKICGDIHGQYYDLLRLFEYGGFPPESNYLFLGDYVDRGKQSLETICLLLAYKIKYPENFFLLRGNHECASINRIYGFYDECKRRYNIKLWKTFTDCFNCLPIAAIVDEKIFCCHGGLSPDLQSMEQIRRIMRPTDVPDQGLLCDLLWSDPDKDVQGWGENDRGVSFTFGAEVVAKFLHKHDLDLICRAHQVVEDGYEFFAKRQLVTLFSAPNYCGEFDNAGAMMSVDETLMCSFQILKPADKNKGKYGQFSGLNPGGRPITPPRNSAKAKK
PP5 inh: blocks human protein phosphatase 5 activity; P53041; AID 1987; inhibition, % at 6.7 µM; 320,000 compounds, 0.18% hits; purified PP5c, OMFP substrate fluorescence;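 active means inhibition above the campaign's mean inhibition across all tested compounds plus 3 SD, cut at about 9.5% in these data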;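 further: 0% = DMSO only and 100% = 100 µM cantharidin control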
HCV core dimer: HCV core protein dimerization inhibition. inhibition, % at 5 µM. 300,000 compounds, 0.33% hits. TR-FRET GST/Flag-core106 dimerization, 1536-well;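 active means inhibition above the mean of all tested compounds plus 3 SD, set per screening campaign, cut at about 45% in these data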
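Test system: GST/Flag-tagged HCV core106 proteins; Medium: KF-containing HEPES buffer, pH 7.45, DTT, CHAPS, BSA; Times: compound-protein-antibody incubation 4 h at 22.5 °C; Detection: TR-FRET 671 and 617 nm emission; Benchmarks: wells lacking GST-core106 and wells with excess unlabelled core106.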
Zta DNA confirm: confirmation of Epstein-Barr virus ZTA DNA binding inhibitors; Zta-ZRE DNA binding, fluorescence polarization; inhibition, % at 11.1 µM; shares compounds with ZTA DNA inh; 320 compounds, 30% hits;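 active means mean inhibition across triplicate runs above the hit threshold derived for the original primary screen, cut at about 33% in these data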;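 further: 0% = Zta with DMSO and 100% = wells lacking Zta protein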
EBNA1 counter: counter-screen for ZTA inhibitors: EBNA-1 DNA binding inhibition | shares compounds with ZTA DNA inh | fluorescence polarization | inhibition, % at 14.8 µM | 320 tested, under 10 active | AID 2362; call rule not given here
PP1 confirm: human PP1 phosphatase inhibition, confirmation; shares compounds with PP1 counter; purified PP1alpha, OMFP substrate fluorescence; 1,900 compounds, 52% hits; inhibition, % at 6.7 µM;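 active means mean PP1 inhibition above a set limit taken from the earlier primary screen, cut at about 15% in these data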
PP5 inh counter: counter-screen for PP1 inhibitors: human PP5 phosphatase inhibition | shares compounds with PP1 counter | purified PP5c, OMFP fluorescence | inhibition, % at 6.7 µM | 1,900 compounds, 4% hits;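 active means mean PP5 inhibition over triplicate wells above about 9.5% taken from the earlier PP1 screen, limit read from the data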
Starred values were filed as active, the others as inactive; . = not tested or not shown.

SMILES	ZTA DNA inh	EBNA-1 inh	PP1 counter	PP5 inh	HCV core dimer	Zta DNA confirm	EBNA1 counter	PP1 confirm	PP5 inh counter
CC(=O)c1cccc(N(C(=O)CNC(=O)c2ccco2)C(C(=O)NCc2ccco2)c2ccccc2)c1 (stereo not given)	-4.3	-16.4	-2.0	-1.7	4.0	.	.	.	.
C#CCOCCOCCOCCNc1nc(N2CCN(C(=O)CCCCCCCCCCNC(=O)[C@H](CCCCN)n3cc(C)nn3)CC2)nc(N2CCN(C(=O)CCCCCCCCCCNC(=O)[C@@H]([C@H](C)CC)n3cc(CCCCCN)nn3)CC2)n1	70.1*	-0.1	60.5*	4.6	12.0	43.9*	-6.9	28.5*	-0.9
COc1ccc(Cl)cc1C(=O)Nc1cccc(-c2ccc3nncn3n2)c1	91.6*	3.8	50.9*	0.8	11.2	118.1*	10.2	45.4*	0.0
COCCn1c(=NC(=O)c2cccs2)sc2cc(NC(C)=O)ccc21	8.4	19.2	19.3*	-2.5	-1.5	.	.	-0.9	-2.9
Cc1nn(CC(=O)Nc2ccc(C(=O)N3CCCCC3)cc2)c(=O)c2ccccc12	34.6*	-1.5	23.1*	4.5	0.5	-17.4	-6.5	-2.3	-0.4
CCC(C)Sc1cc(-c2nc3ccc(C)cn3c2NCc2ccccc2)ccc1OC (stereo not given)	40.3*	11.0	17.8*	5.3	11.5	93.4*	-14.3	5.0	2.5
Cc1cccc(-n2ccc(=O)c(C(=O)Nc3ccc(S(=O)(=O)Nc4nccs4)cc3)n2)c1	-3.3	-1.2	0.1	-0.7	14.7	.	.	.	.
O=C(O)CN1C(=O)/C(=C\c2ccccc2OCc2ccc(F)cc2)SC1=S	-2.3	3.8	9.2	1.5	20.7	.	.	.	.
Cc1nn(CC(=O)Nc2ccc(C(=O)N3CCCC3)cc2)c(=O)c2ccccc12	-17.2	-3.4	3.6	1.3	-3.5	.	.	.	.
Cc1ccc(NC2=C(N3CCCCC3)C(=O)c3ccccc3C2=O)cc1	2.5	0.0	5.0	8.9	8.6	.	.	.	.
C#CCOCCOCCOCCNc1nc(N2CCN(C(=O)CCCCCCCCCCNC(=O)[C@H](CCCCN)n3cc(CCO)nn3)CC2)nc(N2CCN(C(=O)CCCCCCCCCCNC(=O)[C@H](CCCN=C(N)N)n3cc(C[C@@H](C)CC)nn3)CC2)n1	36.0*	5.3	44.6*	4.9	4.8	64.5*	-3.9	44.3*	2.4
Cc1cc(OCC(=O)N[C@@H](CSCc2ccccc2)C(=O)O)c2c(C)c(C)c(=O)oc2c1	-13.6	0.7	0.6	4.2	6.5	.	.	.	.
COc1ccc(/C=C2\SC(=O)N(CCC(=O)Nc3ccc(S(=O)(=O)Nc4nccs4)cc3)C2=O)cc1	-18.6	5.2	21.0*	4.0	17.2	.	.	10.4	1.1
O=C(NCc1cccnc1)/C(=C/c1ccc(-c2cccc(C(F)(F)F)c2)o1)NC(=O)c1ccccc1	-11.3	-0.6	7.1	7.0	-4.0	.	.	.	.
COc1ccc(C2C(C(=O)c3ccc(C)o3)=C(O)C(=O)N2Cc2cccnc2)cc1 (stereo not given)	-2.0	3.4	-0.8	1.3	-0.2	.	.	.	.
O=C(O)c1ccc(N=N/C(=N\Nc2ccc(C(=O)O)cc2)c2ccccc2)cc1	12.1	6.4	3.0	-0.1	-25.3	.	.	.	.
CCCCCCCCCCC[N+](C)(C)CC/C=C1/c2ccccc2Sc2ccc(Cl)cc21	40.5*	2.5	38.9*	5.3	-5.0	-0.4	-6.3	9.4	2.3
O=c1c(O)cccc2cc(O)c(O)c(O)c12	33.3*	-5.0	20.9*	2.3	-15.9	25.8	13.7	14.1	-3.0
CCCCCCCCCC[N+](C)(C)CC/C=C1/c2ccccc2Sc2ccc(Cl)cc21	34.4*	8.1	41.1*	7.6	1.7	5.7	-5.5	10.9	6.2
N=C1/C(=C\c2coc3ccccc3c2=O)C(=O)N=C2SC(c3ccncc3)=NN12	39.0*	-2.2	33.8*	-2.6	15.5	63.0*	-5.9	38.8*	-8.2
C#CCOCCOCCOCCNc1nc(N2CCN(C(=O)CCCCCCCCCCNC(=O)[C@H](CCCCN)n3cc(CCCC(=O)O)nn3)CC2)nc(N2CCN(C(=O)CCCCCCCCCCNC(=O)[C@H](CCCN=C(N)N)n3cc(C[C@@H](C)CC)nn3)CC2)n1	48.5*	9.1	41.9*	1.2	-17.9	-1.7	-11.4	12.5	-1.6
Cc1cc(C)nc(SCCn2c(N3CC(C)OC(C)C3)nc3c2c(=O)n(C)c(=O)n3C)n1 (stereo not given)	2.2	-7.7	0.5	-2.6	-0.7	.	.	.	.
CN(CC(=O)Nc1ccccc1Cl)C(=O)C1CCN(C(=O)c2ccc(F)cc2)CC1	4.1	.	3.0	3.5	.	.	.	.	.
Cc1nn(Cc2cccc(C(=O)N3N=C(C(F)F)CC3(O)C(F)F)c2)c(C)c1[N+](=O)[O-] (stereo not given)	0.4	2.1	-3.2	3.2	3.9	.	.	.	.
CCCS(=O)(=O)N1CCCC(C(=O)NCCc2cccc(C)c2)C1 (stereo not given)	3.5	6.3	-1.8	-1.2	-3.2	.	.	.	.
SMILES	ZTA DNA inh	EBNA-1 inh	PP1 counter	PP5 inh	HCV core dimer	Zta DNA confirm	EBNA1 counter	PP1 confirm	PP5 inh counter
Cc1ccc(-c2csc(NC(=O)c3ccc(C)o3)n2)cc1	13.7	8.9	-1.0	1.0	10.7	.	.	.	.
C#CCOCCOCCOCCNc1nc(N2CCN(C(=O)CCCCCCCCCCNC(=O)[C@@H](CCSC)n3cc(CCO)nn3)CC2)nc(N2CCN(C(=O)CCCCCCCCCCNC(=O)[C@H]([C@@H](C)CC)n3cc(CCCCCN)nn3)CC2)n1	69.5*	13.3	60.1*	4.1	0.6	42.6*	4.0	52.7*	2.6
CC(=O)NC(c1ccc2ccccc2c1)c1ccc2cccnc2c1O (stereo not given)	-6.7	-4.0	14.1	0.2	-4.1	.	.	.	.
O=C(Nc1ccc2oc(-c3ccncc3)nc2c1)c1ccc2c(c1)OCO2	49.9*	1.8	29.5*	1.0	2.9	76.0*	10.3	25.3*	0.8
COc1cc(-c2nnc(SCC3(c4ccc(Br)cc4)OCCO3)o2)cc(OC)c1OC	-4.3	-5.5	5.0	0.5	2.0	.	.	.	.
COc1cc(-c2nc(=S)[nH][nH]2)cc(OC)c1OC	-8.7	-1.8	-2.1	2.4	-1.5	.	.	.	.
Cc1nc(Nc2cnc(/C=C/c3cc(C(=O)Nc4cccc(C(F)(F)F)c4)ccc3C)cn2)cc(N2CCNCC2)n1	45.4*	14.5	22.8*	2.0	23.9	24.8	18.3	-6.4	-2.0
COc1ccc(-c2coc3c(CN4CCCCC4)c(O)c(CN4CCCCC4)c(O)c3c2=O)cc1	73.0*	-3.6	29.0*	4.0	-5.4	1.6	-9.6	-8.9	-7.7
CCOc1ccc(C2/C(=C(\O)c3ccc(OC)c(OC)c3)C(=O)C(=O)N2c2cc(C)on2)cc1OC (stereo not given)	6.4	6.3	-0.1	-0.1	1.8	.	.	.	.
CCN(CC)CCOC(=O)c1ccc(N/C=C(/C#N)c2nc(-c3ccc(OC)cc3)cs2)cc1	47.5*	7.5	59.8*	1.0	5.0	22.5	-8.4	6.0	-1.4
